Measured values taken from ChEMBL document CHEMBL4028864 (J Med Chem, 2017).
The source made the active and inactive calls. The calls are words filed in the database; no cut-off is given here.

Tests used:
[1] = Half life in rat liver microsome preincubated for 5 mins followed by NADPH addition by LC-MS/MS analysis; format: ADME; conditions: liver microsomes
[2] = Clearance in Wistar rat at 1 mg/kg, iv by LC-MS/MS analysis; format: ADME, organism-based; conditions: in vivo
Summary of the method: (§1)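 Wistar rats given a single 1 mg/kg iv dose. Plasma concentration–time profiles were plotted as mean ± SEM and sampled through 24 h postdose. Values were taken from the iv profile.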

[3] = Cytotoxicity against human AC10 cells assessed as cell viability at 100 uM after 24 hrs by CellTiter-Glo assay relative to control; format: cell-based; conditions: read-out: Activity
Summary of the method: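 AC10 human cardiomyocytes seeded at 5000 cells/well the day before treatment. Cells were exposed for 24 h at 37 °C to a range of 0.315–100 μM final (0.5% DMSO). Viability was read by CellTiter-Glo luminescence.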

[4] = target: T1, Tyrosine-protein kinase JAK2 (Homo sapiens, UniProt O60674); assay: Inhibition of human JAK2 using poly[Glu:Tyr] as substrate in presence of [gamma-33P]-ATP
T1 sequence (O60674 whole entry, the tested form may be a part): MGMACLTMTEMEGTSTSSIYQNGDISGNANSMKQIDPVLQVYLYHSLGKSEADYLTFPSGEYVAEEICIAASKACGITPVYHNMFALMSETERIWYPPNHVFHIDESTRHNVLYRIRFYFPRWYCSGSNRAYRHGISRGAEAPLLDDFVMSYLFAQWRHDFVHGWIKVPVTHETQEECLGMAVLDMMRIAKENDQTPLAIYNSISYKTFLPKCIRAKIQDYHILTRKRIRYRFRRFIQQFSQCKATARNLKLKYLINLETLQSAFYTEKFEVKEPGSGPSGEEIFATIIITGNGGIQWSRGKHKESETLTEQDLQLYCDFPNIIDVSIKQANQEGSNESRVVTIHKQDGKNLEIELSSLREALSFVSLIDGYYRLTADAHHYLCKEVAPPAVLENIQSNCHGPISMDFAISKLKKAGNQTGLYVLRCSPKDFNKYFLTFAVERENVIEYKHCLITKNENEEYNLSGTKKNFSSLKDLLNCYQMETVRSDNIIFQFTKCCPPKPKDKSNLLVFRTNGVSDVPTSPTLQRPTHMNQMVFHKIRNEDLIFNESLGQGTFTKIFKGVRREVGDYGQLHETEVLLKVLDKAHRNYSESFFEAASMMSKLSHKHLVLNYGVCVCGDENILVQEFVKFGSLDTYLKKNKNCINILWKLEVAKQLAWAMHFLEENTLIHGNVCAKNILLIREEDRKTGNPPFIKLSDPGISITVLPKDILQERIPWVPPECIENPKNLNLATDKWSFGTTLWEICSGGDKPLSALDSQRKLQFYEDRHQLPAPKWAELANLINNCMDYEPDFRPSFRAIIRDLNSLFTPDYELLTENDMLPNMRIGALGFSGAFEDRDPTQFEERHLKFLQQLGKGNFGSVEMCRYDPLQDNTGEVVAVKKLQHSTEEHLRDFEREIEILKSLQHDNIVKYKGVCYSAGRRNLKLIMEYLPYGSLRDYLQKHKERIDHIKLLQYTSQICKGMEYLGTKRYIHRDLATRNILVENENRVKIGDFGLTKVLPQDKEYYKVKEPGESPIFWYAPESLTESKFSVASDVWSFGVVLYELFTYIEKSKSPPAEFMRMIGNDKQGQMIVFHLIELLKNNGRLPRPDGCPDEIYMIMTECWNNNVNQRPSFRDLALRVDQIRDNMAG

[5] = target: T1, Tyrosine-protein kinase JAK2; assay: Binding affinity to N-terminal His tagged human recombinant JAK2 (1014 to 1132 residues) expressed in Escherichia coli after 60 to 90 mins by LC/MS analysis; conditions: read-out: Kd(app)
[6] = target: Receptor-type tyrosine-protein kinase FLT3 (Homo sapiens) (UniProt P36888); assay: Inhibition of human FLT3 using EAIYAAPFAKKK as substrate at 1 uM in presence of [gamma-33P]-ATP relative to control
Chain of Receptor-type tyrosine-protein kinase FLT3 (Homo sapiens) (P36888 whole entry): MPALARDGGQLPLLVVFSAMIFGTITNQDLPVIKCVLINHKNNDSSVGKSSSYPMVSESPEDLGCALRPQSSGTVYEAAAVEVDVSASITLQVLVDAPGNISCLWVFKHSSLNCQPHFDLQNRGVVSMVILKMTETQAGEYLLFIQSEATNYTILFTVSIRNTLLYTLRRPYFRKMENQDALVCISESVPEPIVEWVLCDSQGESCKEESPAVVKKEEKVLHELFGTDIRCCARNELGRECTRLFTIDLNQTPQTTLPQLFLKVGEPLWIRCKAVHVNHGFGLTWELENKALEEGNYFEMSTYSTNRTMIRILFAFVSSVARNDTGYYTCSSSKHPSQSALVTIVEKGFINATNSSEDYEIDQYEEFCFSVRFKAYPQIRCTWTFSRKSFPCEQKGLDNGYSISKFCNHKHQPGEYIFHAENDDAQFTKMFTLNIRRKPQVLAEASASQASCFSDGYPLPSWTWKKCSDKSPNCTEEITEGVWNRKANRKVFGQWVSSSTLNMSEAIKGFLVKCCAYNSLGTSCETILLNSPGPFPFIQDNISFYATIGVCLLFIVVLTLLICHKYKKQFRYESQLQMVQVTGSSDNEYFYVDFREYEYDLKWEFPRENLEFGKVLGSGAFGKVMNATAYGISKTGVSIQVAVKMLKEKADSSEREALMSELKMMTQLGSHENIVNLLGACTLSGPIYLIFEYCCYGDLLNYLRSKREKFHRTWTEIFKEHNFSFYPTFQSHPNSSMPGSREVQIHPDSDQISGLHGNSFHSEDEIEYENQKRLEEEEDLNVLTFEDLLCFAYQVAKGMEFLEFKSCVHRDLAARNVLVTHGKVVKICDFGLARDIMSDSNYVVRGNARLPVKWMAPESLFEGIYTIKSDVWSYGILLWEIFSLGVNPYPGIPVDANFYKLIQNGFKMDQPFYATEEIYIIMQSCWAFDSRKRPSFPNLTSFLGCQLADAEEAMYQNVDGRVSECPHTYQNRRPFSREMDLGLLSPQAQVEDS
Summary of the method: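 Kinase inhibition was tested by radiometric "Hotspot" profiling at a contract laboratory with 10 μM ATP.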

[7] = target: Non-receptor tyrosine-protein kinase TYK2 (Homo sapiens, UniProt P29597); assay: Inhibition of wild type human TYK2 (V877 to C1187 residues) expressed in mammalian cells assessed as residual activity at 1 uM by KINOMEscan assay relative to control; format: cell-based
Chain of Non-receptor tyrosine-protein kinase TYK2 (P29597 whole entry, the tested form may be a part): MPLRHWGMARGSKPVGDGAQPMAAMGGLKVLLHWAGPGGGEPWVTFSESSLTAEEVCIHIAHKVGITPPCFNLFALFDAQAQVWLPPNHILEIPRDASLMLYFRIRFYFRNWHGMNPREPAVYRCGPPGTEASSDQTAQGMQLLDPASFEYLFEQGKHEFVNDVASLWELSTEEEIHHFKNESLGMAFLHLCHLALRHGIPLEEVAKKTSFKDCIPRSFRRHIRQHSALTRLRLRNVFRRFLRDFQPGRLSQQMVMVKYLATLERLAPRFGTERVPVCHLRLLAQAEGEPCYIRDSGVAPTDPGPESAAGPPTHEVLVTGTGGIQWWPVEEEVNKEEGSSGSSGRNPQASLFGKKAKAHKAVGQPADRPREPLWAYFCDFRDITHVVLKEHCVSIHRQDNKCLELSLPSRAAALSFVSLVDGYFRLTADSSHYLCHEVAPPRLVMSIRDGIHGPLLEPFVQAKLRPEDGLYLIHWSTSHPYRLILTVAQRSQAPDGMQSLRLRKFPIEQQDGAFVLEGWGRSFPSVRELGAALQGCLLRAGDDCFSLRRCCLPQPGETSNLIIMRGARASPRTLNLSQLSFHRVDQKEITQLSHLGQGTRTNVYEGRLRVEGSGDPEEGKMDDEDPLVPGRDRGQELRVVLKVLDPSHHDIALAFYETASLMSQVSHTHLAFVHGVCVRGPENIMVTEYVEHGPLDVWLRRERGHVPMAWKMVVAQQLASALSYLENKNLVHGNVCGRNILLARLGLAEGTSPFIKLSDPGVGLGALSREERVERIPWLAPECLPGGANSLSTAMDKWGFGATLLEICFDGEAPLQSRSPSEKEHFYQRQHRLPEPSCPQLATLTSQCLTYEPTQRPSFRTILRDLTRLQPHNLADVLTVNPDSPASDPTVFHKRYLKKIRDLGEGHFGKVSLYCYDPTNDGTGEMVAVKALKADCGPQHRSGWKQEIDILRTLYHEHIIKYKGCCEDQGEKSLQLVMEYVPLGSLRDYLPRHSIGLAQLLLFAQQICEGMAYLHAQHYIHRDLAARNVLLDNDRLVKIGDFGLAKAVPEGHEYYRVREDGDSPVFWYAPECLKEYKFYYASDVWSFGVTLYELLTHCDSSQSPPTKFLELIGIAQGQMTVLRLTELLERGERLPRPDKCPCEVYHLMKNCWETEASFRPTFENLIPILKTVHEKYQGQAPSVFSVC

[8] = target: NUAK family SNF1-like kinase 2 (Homo sapiens) (UniProt Q9H093); assay: Inhibition of wild type human SNARK (P22 to A333 residues) expressed in mammalian cells assessed as residual activity at 1 uM by KINOMEscan assay relative to control; format: cell-based
Chain of NUAK family SNF1-like kinase 2 (Homo sapiens) (Q9H093 whole entry, the tested form may be a part): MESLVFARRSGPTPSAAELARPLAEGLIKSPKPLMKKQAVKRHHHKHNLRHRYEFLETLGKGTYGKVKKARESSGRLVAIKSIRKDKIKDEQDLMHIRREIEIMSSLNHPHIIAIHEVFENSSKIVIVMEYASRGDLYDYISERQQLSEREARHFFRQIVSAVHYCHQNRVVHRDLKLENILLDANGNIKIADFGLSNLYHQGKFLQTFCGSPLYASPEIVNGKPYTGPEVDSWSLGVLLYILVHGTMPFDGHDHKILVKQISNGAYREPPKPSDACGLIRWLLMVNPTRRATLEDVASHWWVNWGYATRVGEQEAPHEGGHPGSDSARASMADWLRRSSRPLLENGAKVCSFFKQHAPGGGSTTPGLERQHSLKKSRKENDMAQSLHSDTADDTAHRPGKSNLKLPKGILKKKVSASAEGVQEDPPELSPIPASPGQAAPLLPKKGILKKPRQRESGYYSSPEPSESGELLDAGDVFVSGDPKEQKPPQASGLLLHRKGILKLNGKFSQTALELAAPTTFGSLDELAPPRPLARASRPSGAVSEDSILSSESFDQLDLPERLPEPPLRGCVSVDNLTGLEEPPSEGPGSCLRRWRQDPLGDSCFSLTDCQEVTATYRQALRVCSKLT

Histone deacetylase 2 = Histone deacetylase 2 (Homo sapiens, UniProt Q92769); assay: Inhibition of C-terminal GST tagged human recombinant HDAC2 (1 to 488 residues) expressed in Baculovirus infected insect cells in presence of ATP
Summary of the method: (§2)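 HDAC enzyme inhibition was run by a contract laboratory.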

[9] = target: Histone deacetylase 3/Nuclear receptor corepressor 2 (HDAC3/NCoR2) (Homo sapiens, UniProt O15379); assay: Inhibition of human recombinant HDAC3 (1 to 428 residues)/N-terminal GST-tagged NCOR2 (395 to 489 residues) expressed in Baculovirus infected insect cells in presence of ATP; summary of the method: as §2
[10] = target: Histone deacetylase 4 (Homo sapiens) (UniProt P56524); assay: Inhibition of N-terminal GST tagged/C-terminal His tagged human recombinant HDAC4 (627 to 1084 residues) expressed in Baculovirus infected insect cells in presence of ATP; conditions: concentration not given here; summary of the method: as §2
Chain of Histone deacetylase 4 (Homo sapiens) (P56524 whole entry, the tested form may be a part): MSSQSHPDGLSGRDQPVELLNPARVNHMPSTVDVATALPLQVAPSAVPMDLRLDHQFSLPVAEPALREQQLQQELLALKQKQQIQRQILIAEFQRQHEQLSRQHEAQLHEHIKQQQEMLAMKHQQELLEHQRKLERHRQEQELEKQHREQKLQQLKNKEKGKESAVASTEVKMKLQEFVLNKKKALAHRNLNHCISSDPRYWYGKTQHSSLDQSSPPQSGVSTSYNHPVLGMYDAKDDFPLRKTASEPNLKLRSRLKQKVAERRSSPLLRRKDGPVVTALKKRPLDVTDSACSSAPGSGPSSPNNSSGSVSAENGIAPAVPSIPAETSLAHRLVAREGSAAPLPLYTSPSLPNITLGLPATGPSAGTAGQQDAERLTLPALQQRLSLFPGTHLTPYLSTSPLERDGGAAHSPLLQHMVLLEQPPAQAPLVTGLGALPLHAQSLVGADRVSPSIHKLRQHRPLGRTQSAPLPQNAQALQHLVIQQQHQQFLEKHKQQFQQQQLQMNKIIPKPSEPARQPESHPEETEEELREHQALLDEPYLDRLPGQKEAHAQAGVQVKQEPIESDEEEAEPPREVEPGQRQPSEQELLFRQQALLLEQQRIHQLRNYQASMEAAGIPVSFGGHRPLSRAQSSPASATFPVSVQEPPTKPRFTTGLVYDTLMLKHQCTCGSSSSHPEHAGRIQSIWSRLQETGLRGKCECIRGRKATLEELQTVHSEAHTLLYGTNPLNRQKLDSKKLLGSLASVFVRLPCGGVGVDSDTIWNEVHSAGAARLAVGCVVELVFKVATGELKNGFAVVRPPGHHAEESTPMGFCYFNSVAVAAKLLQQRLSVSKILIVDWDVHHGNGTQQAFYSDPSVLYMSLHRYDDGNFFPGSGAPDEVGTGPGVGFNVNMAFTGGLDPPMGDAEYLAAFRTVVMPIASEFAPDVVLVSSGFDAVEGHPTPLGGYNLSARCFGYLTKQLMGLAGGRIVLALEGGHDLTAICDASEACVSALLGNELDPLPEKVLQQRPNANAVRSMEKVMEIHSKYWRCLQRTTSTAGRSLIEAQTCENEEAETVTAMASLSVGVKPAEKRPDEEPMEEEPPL

Histone deacetylase 5 = Histone deacetylase 5 (Homo sapiens, UniProt Q9UQL6); assay: Inhibition of C-terminal His tagged human recombinant HDAC5 (657 to 1123 residues) expressed in Baculovirus infected insect cells in presence of ATP; summary of the method: as §2
MDA-MB-231 = assay: cells; format: functional, cell-based; conditions: Homo sapiens, MDA-MB-231, 72 h
MCF7 = assay: cells; format: functional, cell-based; conditions: Homo sapiens, MCF7, 72 h
HCT-116 = assay: Antiproliferative activity against human HCT116 cells after 72 hrs by MTT assay; format: functional, cell-based; conditions: HCT-116, 72 h
Jurkat = assay: cells; format: functional, cell-based; conditions: Homo sapiens
OPM-2 = assay: Antiproliferative activity against human OPM2 cells after 48 hrs by CellTiter-Glo luminescent assay; format: functional, cell-based; conditions: OPM-2, 48 h
KG-1 = assay: cells; format: functional, cell-based; conditions: Homo sapiens, KG-1, 48 h
MOLM-14 [11] = assay: cells; format: functional, cell-based; conditions: Homo sapiens, MOLM-14, 48 h
MV4-11 = assay: cells; format: functional, cell-based; conditions: Homo sapiens, MV4-11, 48 h
cells = format: ADME, cell-based; conditions: Homo sapiens, AC10, 24 h
[12] = AUC (0 to infinity) in Wistar rat at 1 mg/kg, iv by LC-MS/MS analysis; format: ADME, organism-based; parameters: dose 1 mg/kg, time infinity, route intravenous; conditions: in vivo; summary of the method: as §1
[13] = Tmax in Wistar rat at 5 mg/kg, po administered via gavage by LC-MS/MS analysis; format: ADME, organism-based; conditions: in vivo
Summary of the method: (§3)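 Wistar rats given a single 5 mg/kg oral dose. Plasma concentration–time profiles were plotted as mean ± SEM and sampled through 24 h postdose.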

[14] = Cmax in Wistar rat at 5 mg/kg, po administered via gavage by LC-MS/MS analysis; format: ADME, organism-based; parameters: dose 5 mg/kg, route oral; conditions: in vivo; summary of the method: as §3
[15] = AUC (0 to infinity) in Wistar rat at 5 mg/kg, po administered via gavage by LC-MS/MS analysis; format: ADME, organism-based; parameters: dose 5 mg/kg, time infinity, route oral; conditions: in vivo; summary of the method: as §3
[16] = target: Protein deacetylase HDAC6 (Homo sapiens) (UniProt Q9UBN7); assay: Inhibition of HDAC6 in human KMS-12-BM cells assessed as increase in acetylated tubulin level up to 6 uM after 16 hrs by immunoblotting analysis; format: cell-based
Summary of the method: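 KMS-12-BM and MOLM-14 cells were treated for 16 h and then lysed. Acetylated tubulin was detected by immunoblotting, and membranes were reprobed for total tubulin as loading control.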

MOLM-14 [17] = assay: Induction of apoptosis in human MOLM14 cells assessed as increase in cleaved PARP level at 1 to 6 uM after 24 hrs by immunoblotting analysis; format: functional, cell-based
Summary of the method: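 KMS-12-BM and MOLM-14 cells were treated for 24 h and then lysed. Cleaved PARP was detected by immunoblotting.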

Plasma = assay: Drug uptake in Wistar rat plasma at 5 mg/kg, po administered via gavage or 1 mg/kg, iv up to 2 hrs by LC-MS/MS analysis; format: ADME, organism-based; conditions: in vivo
Summary of the method: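 Wistar rats dosed once at 5 mg/kg po or 1 mg/kg iv. Plasma levels were followed as mean ± SEM over 24 h postdose and checked against the limit of quantitation at each time point.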

`O=C(CCCCCCn1cc(-c2ncnc3[nH]ccc23)cn1)NO` showed a half-life [1] of over 200 min, a clearance [2] of 95.1 mL/min/kg and a viability at 24 h, 100 µM [3] of 56%. The IC50 [4] was 75 nM, the Kd [5] was 5000 nM and the inhibition [6] was 27%. For the same molecule, the Activity [7] was 3.3%, the Activity [8] was 7.5% and the IC50 (Histone deacetylase 2) was 5.8 nM. The IC50 [9] was 3.9 nM, the inhibition [10] was 23% and the IC50 (Histone deacetylase 5) was 10500 nM. For the same molecule, the IC50 (MDA-MB-231) was 790 nM, the IC50 (MCF7) was 840 nM and the IC50 (HCT-116) was 2320 nM. It also gave an IC50 (Jurkat) of 470 nM, an IC50 (OPM-2) of 2160 nM and an IC50 (KG-1) of 150 nM. The IC50 (MOLM-14 [11]) was 740 nM, the IC50 (MV4-11) was 460 nM and the IC50 (cells) was over 100000 nM. The AUC(0-inf) [12] was 175 ng·h/mL, the Tmax [13] was 4.98 min and the Cmax [14] was 15.9 ng/mL. The AUC(0-inf) [15] was 12.3 ng·h/mL, the inhibition [16] was “Active” and the Activity (MOLM-14 [17]) was “Dose-dependent effect”. The Drug uptake (Plasma) was “Active”.
